# Test results reported in ChEMBL document CHEMBL1641600, “Novel bifunctional alkylating agents, 5,10-dihydropyrrolo[1,2-b]isoquinoline derivatives, synthesis and biological activity” (Bioorg Med Chem, 2011).
# pIC50: −log10 of the molar value.
# Columns and labels:
# [1] = test system: CCRF-CEM; assay: Cytotoxicity against vinblastine-resistant human CCRF-CEM cells after 72 hrs by XTT assay; type: functional, cell-based
# Procedure, shortened: (§1)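 Leukemic CCRF-CEM and its Taxol- and vinblastine-resistant sublines exposed 72 h to six or seven drug concentrations. XTT with phenazine methosulfate added for 6 h at 37 °C; absorbance read at 450 and 630 nm. IC50 obtained from dose-effect data by the median-effect principle.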
# [2] = test system: CCRF-CEM; assay: Cytotoxicity against Taxol-resistant human CCRF-CEM cells after 72 hrs by XTT assay; type: functional, cell-based; procedure, shortened: as §1
# [3] = test system: CCRF-CEM; assay: Cytotoxicity against human CCRF-CEM cells after 72 hrs by XTT assay; type: functional, cell-based; procedure, shortened: as §1
# [4] = test system: CCRF-CEM; assay: Ratio of IC50 for Taxol-resistant human CCRF-CEM cells to IC50 for human CCRF-CEM cells
# [5] = Cytotoxicity against human OECM1 cells after 72 hrs by Alamar blue assay; type: functional, cell-based; settings: OECM1, 72 h
# Procedure, shortened: (§2)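 H1299, PC3, OECM1 and U87 cells exposed 72 h to six or seven drug concentrations. Alamar blue added for 6 h at 37 °C; absorbance read at 570 and 600 nm. IC50 obtained from dose-effect data by the median-effect principle.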
# [6] = Cytotoxicity against human U87 cells after 72 hrs by Alamar blue assay; type: functional, cell-based, U-87MG ATCC; settings: U-87 MG; procedure, shortened: as §2
# [7] = Cytotoxicity against human H1299 cells after 72 hrs by Alamar blue assay; type: functional, cell-based; settings: NCI-H1299, 72 h; procedure, shortened: as §2
# [8] = test system: PC-3; assay: Cytotoxicity against human PC3 cells after 72 hrs by Alamar blue assay; type: functional, cell-based; settings: PC-3, 72 h; procedure, shortened: as §2
# [9] = test system: MX1; assay: Cytotoxicity against human MX1 cells after 72 hrs by SRB assay; type: functional, cell-based; settings: MX1, 72 h
# Procedure, shortened: (§3)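 MX-1 breast and HCT-116 colon carcinoma cells exposed 72 h to six or seven drug concentrations. Growth measured by SRB assay with microplate absorbance. IC50 obtained from dose-effect data by the median-effect principle.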
# [10] = test system: HCT-116; assay: Cytotoxicity against human HCT116 cells after 72 hrs by SRB assay; type: functional, cell-based; settings: HCT-116, 72 h; procedure, shortened: as §3
SMILES,pIC50 [1],pIC50 [2],pIC50 [3],Ratio IC50 [4],pIC50 [5],pIC50 [6],pIC50 [7],pIC50 [8],pIC50 [9],pIC50 [10]
CCNC(=O)OCc1c(COC(=O)NCC)c(-c2ccc(F)c(F)c2)n2c1Cc1ccccc1C2,6.17,5.90,5.68,0.6,,,,,,
CC(=O)O[C@H]1C(=O)[C@@]2(C)[C@H]([C@H](OC(=O)c3ccccc3)[C@]3(O)C[C@H](OC(=O)[C@H](O)[C@@H](NC(=O)c4ccccc4)c4ccccc4)C(C)=C1C3(C)C)[C@]1(OC(C)=O)CO[C@@H]1C[C@@H]2O [PACLITAXEL],,,,330,,,,,,
CC(C)NC(=O)OCc1c(COC(=O)NC(C)C)c(-c2ccc(F)cc2)n2c1Cc1ccccc1C2,6.64,6.64,6.12,0.3,4.96,4.43,5.09,4.91,5.93,6.20
CNC(=O)OCc1c(COC(=O)NC)c(-c2ccc(OC)cc2)n2c1Cc1ccccc1C2,7.05,6.89,6.74,0.72,,,,,5.88,5.97
CC(C)NC(=O)OCc1c(COC(=O)NC(C)C)c(-c2ccc(F)c(F)c2)n2c1Cc1ccccc1C2,6.21,6.11,5.88,0.58,,,,,,
OCc1c(CO)c(-c2ccc(Cl)cc2)n2c1Cc1ccccc1C2,6.14,6.11,6.22,1.28,4.92,4.57,4.61,5.01,5.48,5.51
CCc1c(COC(=O)NC(C)C)c(COC(=O)NC(C)C)c2n1Cc1ccccc1C2,6.74,6.49,6.24,0.56,,,,,,
CC(C)NC(=O)OCc1c(COC(=O)NC(C)C)c(-c2ccc(Cl)c(Cl)c2)n2c1Cc1ccccc1C2,5.87,5.61,5.45,0.69,,,,,,
CCNC(=O)OCc1c(COC(=O)NCC)c2n(c1C)Cc1ccccc1C2,6.92,6.96,6.62,0.48,4.95,4.86,4.71,4.81,5.64,6.05
CCNC(=O)OCc1c(COC(=O)NCC)c(-c2cc(OC)c(OC)c(OC)c2)n2c1Cc1ccccc1C2,5.50,5.67,5.85,1.52,,,,,,
CNC(=O)OCc1c(COC(=O)NC)c(-c2ccc(F)c(F)c2)n2c1Cc1ccccc1C2,6.33,6.35,6.31,0.91,,,,,5.56,6.44
CCc1c(CO)c(CO)c2n1Cc1ccccc1C2,6.72,6.68,6.74,1.15,,,,,,
OCc1c(CO)c(-c2ccc(F)c(F)c2)n2c1Cc1ccccc1C2,6.02,5.90,5.94,1.11,,,,,5.16,5.49
COc1cc(-c2c(CO)c(CO)c3n2Cc2ccccc2C3)cc(OC)c1OC,5.56,5.54,5.71,1.45,,,,,,
CCNC(=O)OCc1c(COC(=O)NCC)c(-c2ccc(F)cc2)n2c1Cc1ccccc1C2,6.24,6.37,6.51,1.39,4.90,4.55,5.40,5.02,5.82,6.10
COc1ccc(-c2c(COC(=O)NC(C)C)c(COC(=O)NC(C)C)c3n2Cc2ccccc2C3)cc1OC,6.11,6.22,5.89,0.46,,,,,,
OCc1c(CO)c(-c2ccc(F)cc2)n2c1Cc1ccccc1C2,6.31,6.06,6.29,1.72,5.16,4.63,5.06,5.23,5.40,5.61
CCNC(=O)OCc1c(COC(=O)NCC)c2n(c1CC)Cc1ccccc1C2,6.62,6.68,6.36,0.48,,,,,,

SMILES,pIC50 [1],pIC50 [2],pIC50 [3],Ratio IC50 [4],pIC50 [5],pIC50 [6],pIC50 [7],pIC50 [8],pIC50 [9],pIC50 [10]
COc1ccc(-c2c(CO)c(CO)c3n2Cc2ccccc2C3)cc1,6.96,6.60,6.64,1.02,5.21,4.98,4.86,4.96,5.70,5.95
CC(C)NC(=O)OCc1c(COC(=O)NC(C)C)c(-c2ccccc2)n2c1Cc1ccccc1C2,6.60,6.64,6.35,0.5,,,,,,
COc1ccc(-c2c(COC(=O)NC(C)C)c(COC(=O)NC(C)C)c3n2Cc2ccccc2C3)cc1,6.80,6.72,6.47,0.56,5.05,4.68,4.88,5.17,6.01,6.01
CCNC(=O)OCc1c(COC(=O)NCC)c(-c2ccc(OC)c(OC)c2)n2c1Cc1ccccc1C2,6.19,6.09,5.97,0.75,,,,,,
CCNC(=O)OCc1c(COC(=O)NCC)c(-c2ccc(OC)cc2)n2c1Cc1ccccc1C2,6.46,6.66,6.43,0.58,4.98,4.77,4.56,4.73,5.90,6.12
COc1ccc(-c2c(CO)c(CO)c3n2Cc2ccccc2C3)cc1OC,6.21,6.12,5.96,0.69,,,,,,
Cc1c(COC(=O)NC(C)C)c(COC(=O)NC(C)C)c2n1Cc1ccccc1C2,6.85,6.64,6.57,0.84,4.93,4.57,5.01,4.77,5.89,5.86
CCNC(=O)OCc1c(COC(=O)NCC)c(-c2ccc(Cl)c(Cl)c2)n2c1Cc1ccccc1C2,5.92,6.05,5.63,0.38,,,,,,
COc1cc(-c2c(COC(=O)NC(C)C)c(COC(=O)NC(C)C)c3n2Cc2ccccc2C3)cc(OC)c1OC,5.85,5.92,6.05,1.35,,,,,,
CNC(=O)OCc1c(COC(=O)NC)c2n(c1C)Cc1ccccc1C2,7.10,6.96,6.89,0.86,,,,,5.77,5.93
CC[C@]1(O)C[C@@H]2CN(CCc3c([nH]c4ccccc34)[C@@](C(=O)OC)(c3cc4c(cc3OC)N(C)[C@H]3[C@@](O)(C(=O)OC)[C@H](OC(C)=O)[C@]5(CC)C=CCN6CC[C@]43[C@@H]65)C2)C1 [VINBLASTINE],,,,106.2,,,,,,
CC(C)NC(=O)OCc1c(COC(=O)NC(C)C)c(-c2ccc(Cl)cc2)n2c1Cc1ccccc1C2,6.24,6.20,6.27,1.16,4.58,4.64,4.60,5.00,5.77,6.16
OCc1c(CO)c(-c2ccccc2)n2c1Cc1ccccc1C2,6.54,6.30,6.29,0.99,,,,,,
OCc1c(CO)c(-c2ccc(Cl)c(Cl)c2)n2c1Cc1ccccc1C2,5.19,5.32,5.07,0.57,,,,,,
CCNC(=O)OCc1c(COC(=O)NCC)c(-c2ccc(Cl)cc2)n2c1Cc1ccccc1C2,6.24,6.46,6.23,0.59,4.60,4.47,4.43,4.96,5.77,6.21
CCNC(=O)OCc1c(COC(=O)NCC)c(-c2ccccc2)n2c1Cc1ccccc1C2,6.64,6.59,6.59,1.01,,,,,,
CNC(=O)OCc1c(COC(=O)NC)c(-c2ccc(Cl)cc2)n2c1Cc1ccccc1C2,6.80,6.66,6.72,1.18,,,,,5.93,7.40
